KCNK3 block: human KCNK3 channel inhibitors, primary screen, CHO cells, FluxOR thallium flux, B-score; Potassium channel subfamily K member 3 (Homo sapiens), O14649; FluxOR fluorescence; active compounds read low; B-score at 10 µM; 340,000 compounds, 0.84% hits; AID 602410, 2012;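 active = B-score under library mean minus 4 SD, starting fluorescence ratio at most library mean plus 5 SD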;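 also: more negative B-score means stronger inhibition of thallium flux through KCNK3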
KCNK9 inh: KCNK9 potassium channel inhibitors, primary screen, HEK293 cells, thallium flux; Potassium channel subfamily K member 9 (Homo sapiens), Q9NPC2; FluxOR thallium flux fluorescence; active compounds read low; B-score at 10 µM; 310,000 compounds, 1.2% hits;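 active = ratio B-score over 3 SD below the library mean, with starting fluorescence within 5 SD of its mean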;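 also: negative B-score means less thallium flux so channel inhibition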
hERG protect: hERG rescue from dofetilide block, primary screen, cell-based, CHO-hERG, FluxOR thallium flux, dofetilide IC70 | Voltage-gated inwardly rectifying potassium channel KCNH2 (Homo sapiens), Q12809 | activation (rescue from dofetilide block), less the hit threshold, % at 10 µM | 310,000 compounds, 0.51% hits | AID 1511, 2009 | dofetilide IC70 present;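 active = activation above the mean of controls blocked by dofetilide plus 5 SD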;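 also: thallium influx through hERG after potassium depolarization seen as dye fluorescence rise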
KCC2 mod: KCC2 cotransporter modulators, thallium flux, primary screen, cell-based, HEK293 KCC2, FluoZin-2 fluorescence, MLSMR | B-score of Tl+ flux slope (higher = more flux/activation; lower = inhibition) at 10 µM | Solute carrier family 12 member 5 (Homo sapiens), Q9H2X9 | 190,000 compounds, 2.2% hits | KCC2 cells, thallium flux FluoZin-2 fluorescence;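 active = thallium flux slope and its plate-corrected score both differing from the plate sample mean at a set confidence after two filtering rounds, in either direction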;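 also: slope of fluorescence scaled to starting intensity during 10 to 20 s after thallium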
KCNQ1 act: potentiators or activators of KCNQ1 channel, primary screen, cell-based, thallium flux, high-throughput. Potassium voltage-gated channel subfamily KQT member 1 (Homo sapiens), P51787. AID 2648, 2010. B-score at 10 µM. 310,000 compounds, 0.35% hits. CHO-K1 KCNQ1, thallium flux FluxOR fluorescence; active compounds read high;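 active = fluorescence ratio B-score, a plate-corrected score, at least three library SD, with initial intensity B-score within 5 SD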
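Test system: CHO-K1 cells stably expressing KCNQ1 / Medium: assay buffer / Also added: depolarizing K+/Tl+ stimulus, K2SO4 and Tl2SO4 each 12.5 mM in 5x stock / Incubation: 90 min dye loading and 20 min compound exposure, both at room temperature / Signal: thallium influx via FluxOR fluorescence, kinetic imaging / Evaluation: B score of baseline-normalized fluorescence ratio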
KCNQ1 block: inhibitors of human KCNQ1 channel, primary screen, cell-based, thallium flux, high-throughput; CHO-K1 KCNQ1, FluxOR thallium flux fluorescence; active compounds read high; B-score at 10 µM; 310,000 compounds, 1.3% hits;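 active = compounds whose thallium flux B-score, printed positive for inhibition, exceeds three library SD while starting fluorescence stays within three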;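 also: channel opened by potassium depolarization with thallium stimulus after 20 min compound exposure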
KCNK9 block conf: KCNK9 potassium channel inhibitors, confirmation, HEK293 cells, thallium flux, duplicate; shares compounds with KCNK9 inh; inhibition, % at 10 µM; FluxOR thallium flux fluorescence; 4,900 compounds, 43% hits; AID 492992, 2010;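 active = thallium signal inhibited by more than 5 SD of the compound-free buffer control wells, on both duplicate plates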;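 also: 0% = assay buffer control wells without compound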
Kir2-1 spec: mouse Kir2.1 channel inhibition, confirmation, selectivity assay for KCNK9 modulator project, cell-based, HEK293, thallium flux; inhibition, % at 10 µM; shares compounds with KCNK9 inh; 4,900 compounds, 4% hits; Kir2.1 cells, FluxOR thallium flux fluorescence; AID 492993, 2010;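 active = thallium signal drop more than 5 SD beyond the mean of the no-compound control wells, seen in both duplicate plates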;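 also: signal is fluorescence rise after thallium addition divided by baseline fluorescence; plate controls were assay buffer only for no effect and full block by chlorpromazine control for full effect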
Target sequence (P35561 whole entry, looked up): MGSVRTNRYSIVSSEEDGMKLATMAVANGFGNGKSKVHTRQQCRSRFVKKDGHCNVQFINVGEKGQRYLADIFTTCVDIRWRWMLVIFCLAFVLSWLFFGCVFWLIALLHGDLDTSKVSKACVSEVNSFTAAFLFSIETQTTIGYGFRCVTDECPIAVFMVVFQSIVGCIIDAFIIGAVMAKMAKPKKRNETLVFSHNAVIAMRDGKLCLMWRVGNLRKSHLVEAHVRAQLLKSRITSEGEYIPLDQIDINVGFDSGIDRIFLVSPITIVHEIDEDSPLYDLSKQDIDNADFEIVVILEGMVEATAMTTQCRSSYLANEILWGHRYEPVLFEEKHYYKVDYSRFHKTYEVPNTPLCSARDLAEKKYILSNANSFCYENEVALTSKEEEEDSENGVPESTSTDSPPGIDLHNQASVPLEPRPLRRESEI
KCNK9 uninduced: thallium flux in non-induced HEK293 cells, confirmation, counter-screen for KCNK9 inhibitor project, cell-based, second counter screen, non-induced KCNK9-HEK293; shares compounds with KCNK9 inh; FluxOR thallium flux; inhibition, % at 10 µM; 4,900 compounds, 40% hits; AID 492997, 2010;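 active = thallium signal drop beyond 5 SD of the untreated control mean, on both duplicate plates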;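 also: plate controls were buffer only IC0 wells for no effect and SID17386958 at its maximal inhibitory level for full effect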
The depositor's hits bear a star; i = inactive; . = not tested or not shown. Compounds with a hit are over-represented: about 4.1% of the library has one in this group of screens.

SMILES	KCNK3 block	KCNK9 inh	hERG protect	KCC2 mod	KCNQ1 act	KCNQ1 block	KCNK9 block conf	Kir2-1 spec	KCNK9 uninduced
COc1cccc(Nc2nc(-c3ccc4c(c3)OCCO4)cs2)c1	i	i	-8	.	i	i	i	i	i
Cc1ccc(NC(=S)NNC(=O)c2ccc(N3CCOCC3)c([N+](=O)[O-])c2)cc1Cl	i	i	-7	-2.8	i	6*	i	i	i
Cc1ccc(S(=O)(=O)N(CC(=O)Nc2ccccc2)C(=O)N2CCN(C)CC2)cc1	i	i	-7	.	i	i	.	.	.
O=C(NCCc1ccc(Cl)cc1)c1cccs1	i	i	-9	-0.71	i	i	.	.	.
CCc1ccccc1N(C)S(=O)(=O)c1ccc2[nH]cc(C(=O)N3CCc4ccccc43)c(=O)c2c1	i	-9.3*	-12	-2.2	i	i	i	i	26%*
C[C@H](NC(=O)c1nc[nH]c1C(=O)N[C@H](C)c1ccccc1)C(=O)OC(C)(C)C	i	i	-11	-0.039	i	i	.	.	.
O=C1c2ccc(-c3ccc(F)cc3OCc3ccccc3)cc2S(=O)(=O)c2cccc(C(=O)N3CCCC3)c21	i	.	.	.	.	.	.	.	.
Cc1ccccc1COC(=O)CCC1=NS(=O)(=O)c2ccccc2N1	i	i	-9	.	i	i	.	.	.
CCn1c(/C=C/Nc2ccccc2)[n+](CC)c2ccc(Cl)cc21	i	i	-30	-1.6	i	i	.	.	.
Cc1cc(C(=O)OC(C)C(=O)N2CCc3ccccc32)ccc1[N+](=O)[O-] (stereo not given)	i	i	-11	.	i	i	i	i	i
Cc1cccc([N+](=O)[O-])c1NC(=O)CN(Cc1ccccc1)Cc1ccccc1	i	-8.8*	-6	-0.12	i	i	30%*	i	37%*
CCCCc1n[nH]c(=S)n1Cc1ccccc1	i	i	-11	-0.044	i	i	.	.	.
CC1=C(C(=O)Nc2ccc(C(=O)NCCCN3CCCCC3)cc2)SCCO1	i	i	-8	.	i	i	.	.	.
COc1ccc(OC)c(Nc2ncnc3sc(-c4ccccc4)cc23)c1	i	-11*	-9	0.77	i	i	i	i	32%*
COC(=O)[C@]1(C)N[C@H](CN(C)C(=O)c2ccc(F)cc2)[C@@H]2C(=O)N(C)C(=O)[C@@H]21	i	.	.	.	.	.	.	.	.
COC(=O)c1ccccc1Sc1c(/C=N/OC(=O)c2ccccc2)c(C(F)(F)F)nn1C	i	i	-5	.	i	i	.	.	.
Cc1cccc(-n2nc(C(=O)Nc3ccccc3)n3c(=O)cc(-c4ccccc4)nc23)c1	i	i	-11	-0.43	i	i	i	i	i
COc1ccc(OC)c(C(=O)CN2CCN(S(=O)(=O)c3ccc(Br)cc3)CC2)c1	i	i	-9	0.37	i	i	i	i	i
Cc1c(N=NC2=C(O)CC(C)(C)CC2=O)cc2c(c1[N+](=O)[O-])C(C)(C)CC2(C)C	i	i	-11	-0.43	i	6*	i	i	i
COc1cccc(-c2nc(CS(=O)(=O)CC(=O)NCC(C)c3ccccc3)c(C)o2)c1 (stereo not given)	i	i	-12	.	i	i	i	i	i
COC(=O)c1ccc(COc2ccc(/C=C(\C#N)c3nc4ccccc4[nH]3)cc2OC)o1	i	-8.4*	-8	0	i	i	40%*	i	34%*
Nc1nccc(NCCSCc2ccccc2)n1	i	.	.	.	.	.	.	.	.
CCC(=O)N(C(=O)CC)N1CCN(c2ccncc2S(=O)(=O)N2CCCCC2)CC1	i	-9.3*	-11	.	i	i	42%*	i	42%*
COc1ccc(NC(C#N)c2ccccc2OCc2ccccc2)cc1 (stereo not given)	i	-8.3*	-7	-1.1	i	i	i	i	24%*
O=C1C(=O)c2c(ccc3ccccc23)-c2ccccc21	i	.	.	.	.	.	.	.	.
SMILES	KCNK3 block	KCNK9 inh	hERG protect	KCC2 mod	KCNQ1 act	KCNQ1 block	KCNK9 block conf	Kir2-1 spec	KCNK9 uninduced
CC(=O)C(/C=N/c1ncc(C(F)(F)F)cc1Cl)=C(\C)O	i	i	-9	0.13	i	i	.	.	.
CC1(C)C=Cc2c(c3c(c4c(=O)c(-c5ccc(O)cc5)coc24)OC(C)(C)CC3)O1	i	-10*	-7	0.64	i	i	50%*	i	26%*
CCOC(=O)N1CCN(S(=O)(=O)c2ccc3c(c2)NC(=O)CO3)CC1	i	.	.	.	.	.	.	.	.
CC(C)Oc1ccc(CNC(=O)c2ccc3c(c2)N(C)CCS3)cc1	i	i	-15	.	i	i	i	i	i
CC(C(=O)NC(=O)NC1CCCCC1)N1CCN(C(c2ccccc2)c2ccccc2)CC1 (stereo not given)	i	i	-14	-0.6	i	i	i	i	i
Cc1ccc(N2C(=O)c3ccccc3C2Nc2ccc(S(=O)(=O)N3CCOCC3)cc2)nc1 (stereo not given)	i	i	-10	0.73	i	i	.	.	.
C=CCOc1ccc(/C=N/NC(=O)c2c(C)nc3ccc(Cl)cn23)cc1	i	i	-7	.	i	i	.	.	.
Cc1ccc(COc2cccc3c2CCN(Cc2ccc(F)cc2)C3=O)cc1	i	-10*	-21	-0.21	i	i	74%*	i	41%*
CCOc1cccc(-c2c(C(=O)N/N=C/c3ccc(C)s3)nnn2-c2nonc2N)c1	i	i	-14	.	i	i	.	.	.
CN(C1CCCCC1)S(=O)(=O)c1ccc2c(c1)CCC(=O)N2	i	.	.	.	.	.	.	.	.
COc1ccc2c(c1)c(CC(=O)Nc1cc(C)ccc1C)c(C)n2C(=O)c1ccc(Cl)cc1	i	i	-12	0.085	i	i	.	.	.

Bioassay records: PubChem BioAssay, several laboratories
